Data taken from ChEMBL document CHEMBL1141408, “Synthesis and antimalarial activity of new isotebuquine analogues” (J Med Chem, 2007).
Converted amounts (≈) assume the structure as drawn. The source made the active and inactive calls. The calls are words filed in the database; no cut-off is given here.

What was measured:
[1] = tested on: Plasmodium falciparum; assay: Antimalarial activity against chloroquine-resistant Plasmodium falciparum W2; type: functional, organism-based
Outline: (§1)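 Compound DMSO stocks were diluted 400-fold in RPMI 1640 with 25 mM Hepes, 32 mM NaHCO₃ and 10% Albumax I, then 2-fold serially over 11 concentrations. Parasites were exposed for 48 h at 37 °C under 5% O₂/5% CO₂/90% N₂, pulsed with [³H]-hypoxanthine for 18 h, and DNA was harvested onto glass filters for scintillation counting. IC50 was derived by nonlinear-regression logistic dose-response fitting.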

[2] = tested on: Plasmodium falciparum; assay: Antimalarial activity against chloroquine-resistant Plasmodium falciparum TM91C235; type: functional, organism-based; outline: as §1
[3] = tested on: Plasmodium falciparum; assay: Antimalarial activity against chloroquine-sensitive Plasmodium falciparum D6; type: functional, organism-based; outline: as §1
[4] = Toxicity against murine J774 macrophage cells; type: cell-based; conditions: mouse
Outline: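 Murine J774 monocyte-like macrophage subclone G8, maintained in DMEM with 10% fetal calf serum, 2 mM L-glutamine and 50 µg/mL gentamicin at 37 °C in 5% CO2/95% air. Cells seeded at 1 × 10⁴/well and left 24 h. Drug or solvent control, diluted in medium, then added for 72 h. Viability read by MTS tetrazolium/formazan conversion after 1–2 h at 37 °C.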

SMILES	IC50 [1]	IC50 [2]	IC50 [3]	IC50 [4]	Activity [2]
CC(C)(C)NCc1c(O)cc(Nc2ccnc3cc(Cl)ccc23)cc1-c1ccc(C(F)(F)F)cc1	14 ng/mL (≈ 28 nM)	73 ng/mL (≈ 146 nM)	1.2 ng/mL (≈ 2.4 nM)	–	–
CC(C)(C)NCc1c(O)cc(-c2ccc(Cl)cc2)c(CNC(C)(C)C)c1Nc1ccnc2cc(Cl)ccc12	2.6 ng/mL (≈ 4.71 nM)	2.3 ng/mL (≈ 4.17 nM)	2.2 ng/mL (≈ 3.99 nM)	3600 ng/mL (≈ 6530 nM)	–
CC(C)(C)NCc1c(O)cc(-c2ccc(C(F)(F)F)cc2)cc1Nc1ccnc2cc(Cl)ccc12	2.1 ng/mL (≈ 4.2 nM)	1.8 ng/mL (≈ 3.6 nM)	1.8 ng/mL (≈ 3.6 nM)	1700 ng/mL (≈ 3400 nM)	–
CC(C)(C)NCc1c(Nc2ccnc3cc(Cl)ccc23)cc(O)cc1-c1ccc(C(F)(F)F)cc1	130 ng/mL (≈ 260 nM)	63 ng/mL (≈ 126 nM)	7.1 ng/mL (≈ 14.2 nM)	11600 ng/mL (≈ 23200 nM)	–
Oc1cc(Nc2ccnc3cc(Cl)ccc23)cc(-c2ccc(C(F)(F)F)cc2)c1	300 ng/mL (≈ 723 nM)	140 ng/mL (≈ 338 nM)	15 ng/mL (≈ 36.2 nM)	–	–
CC(C)(C)NCc1c(O)cc(Nc2ccnc3cc(Cl)ccc23)c(CNC(C)(C)C)c1-c1ccc(Cl)cc1	5.3 ng/mL (≈ 9.61 nM)	2.5 ng/mL (≈ 4.53 nM)	2.8 ng/mL (≈ 5.08 nM)	2800 ng/mL (≈ 5080 nM)	–
CC(C)(C)NCc1c(O)cc(-c2ccc(Cl)cc2)cc1Nc1ccnc2cc(Cl)ccc12	1.6 ng/mL (≈ 3.43 nM)	1.7 ng/mL (≈ 3.64 nM)	1.4 ng/mL (≈ 3 nM)	1600 ng/mL (≈ 3430 nM)	–
CC(C)(C)NCc1c(O)cc(-c2ccc(C(F)(F)F)cc2)c(CNC(C)(C)C)c1Nc1ccnc2cc(Cl)ccc12	2.8 ng/mL (≈ 4.79 nM)	2 ng/mL (≈ 3.42 nM)	1.9 ng/mL (≈ 3.25 nM)	750 ng/mL (≈ 1280 nM)	–
[O-][n+]1ccc(Nc2cc(O)cc(-c3ccc(Cl)cc3)c2)c2ccc(Cl)cc21	> 1000 ng/mL	580 ng/mL (≈ 1460 nM)	397 ng/mL (≈ 999 nM)	–	–
CC(C)(C)NCc1c(O)cc(Nc2ccnc3cc(Cl)ccc23)c(CNC(C)(C)C)c1-c1ccc(C(F)(F)F)cc1	3.6 ng/mL (≈ 6.15 nM)	3 ng/mL (≈ 5.13 nM)	1.8 ng/mL (≈ 3.08 nM)	–	–
CC(C)(C)NCc1cc(Nc2cc[n+]([O-])c3cc(Cl)ccc23)cc(-c2ccc(Cl)cc2)c1O	0.9 ng/mL (≈ 1.87 nM)	2.3 ng/mL (≈ 4.77 nM)	1.5 ng/mL (≈ 3.11 nM)	7200 ng/mL (≈ 14900 nM)	–
CC(C)(C)NCc1cc(Nc2ccnc3cc(Cl)ccc23)cc(-c2ccc(Cl)cc2)c1O [TEBUQUINE]	0.04 ng/mL (≈ 0.0858 nM)	–	0.1 ng/mL (≈ 0.214 nM)	1800 ng/mL (≈ 3860 nM)	inactive
CC(C)(C)NCc1c(Nc2cc[n+]([O-])c3cc(Cl)ccc23)cc(O)cc1-c1ccc(Cl)cc1	9.2 ng/mL (≈ 19.1 nM)	8.8 ng/mL (≈ 18.2 nM)	4.3 ng/mL (≈ 8.91 nM)	–	–
Oc1cc(Nc2ccnc3cc(Cl)ccc23)cc(-c2ccc(Cl)cc2)c1	22.4 ng/mL (≈ 58.8 nM)	–	8.8 ng/mL (≈ 23.1 nM)	–	inactive
CC(C)(C)NCc1c(Nc2ccnc3cc(Cl)ccc23)cc(O)cc1-c1ccc(Cl)cc1	0.4 ng/mL (≈ 0.858 nM)	1.78 ng/mL (≈ 3.82 nM)	0.3 ng/mL (≈ 0.643 nM)	6100 ng/mL (≈ 13100 nM)	–
CC(C)(C)NCc1c(O)cc(-c2ccc(Cl)cc2)c(CNC(C)(C)C)c1Nc1cc[n+]([O-])c2cc(Cl)ccc12	9.1 ng/mL (≈ 16 nM)	8.5 ng/mL (≈ 15 nM)	4.1 ng/mL (≈ 7.22 nM)	–	–
